# Source: ChEMBL document CHEMBL3525946, “Species comparison of in vivo P-glycoprotein-mediated brain efflux using mdr1a-deficient rats and mice” (Drug Metab Dispos, 2012)
# Tests used:
# [1] = Percentage unbound in Crl:NMRI(Han) mouse plasma at 1 uM after 5 hrs by equilibrium dialysis method; format: ADME, cell-free
# Summary of the method: (§1)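 Equilibrium dialysis (12-14 kDa membrane) of plasma or brain homogenate from naïve male Sprague-Dawley rats or Crl:NMRI(Han) mice. Donor side spiked to 1 µM final; receiver phosphate buffer pH 7.4; 37°C for 5 h. Buffer phase quantified by LC-MS. Brain fu corrected for homogenate dilution to intact tissue. Mean of two independent determinations.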
# [2] = Total plasma concentration in wild type Sprague-Dawley rat expressing Abcb1a at 5 mg/kg/day administered through continuous minipump treatment for 3 days by UPLC-MS analysis; format: ADME, organism-based; conditions: other: continuous minipump
# Summary of the method: (§2)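 Drug was infused subcutaneously by osmotic minipump for 3 days to steady state, at 1 µl/h in mice and 10 µl/h in rats, with doses derived from body weight and delivery rate. Animals were decapitated. Plasma came from EDTA trunk blood spun at 5000 g for 10 min at 4 °C. Whole brain was homogenised 1:4 in 70% acetonitrile and the supernatant kept. Samples were protein-precipitated with internal standard and analysed by UPLC. n=3-5, mean ± SEM.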
# [3] = Total drug level in wild type Sprague-Dawley rat brain expressing Abcb1a at 5 mg/kg/day administered through continuous minipump treatment for 3 days by UPLC-MS analysis; format: ADME, organism-based; conditions: other: continuous minipump, read-out: Drug uptake; summary of the method: as §2
# [4] = Total brain to plasma partition coefficient of the compound in wild type Sprague-Dawley rat expressing Abcb1a at 5 mg/kg/day administered through continuous minipump treatment for 3 days; conditions: brain and plasma, other: continuous minipump
# [5] = Total plasma concentration in mdr1a-deficient rat at 5 mg/kg/day administered through continuous minipump treatment for 3 days by UPLC-MS analysis; format: ADME, organism-based; conditions: other: continuous minipump; summary of the method: as §2
# [6] = Total drug level in mdr1a-deficient rat brain at 5 mg/kg/day administered through continuous minipump treatment for 3 days by UPLC-MS analysis; format: ADME, organism-based; conditions: other: continuous minipump, read-out: Drug uptake; summary of the method: as §2
# [7] = Total brain to plasma partition coefficient of the compound in mdr1a-deficient Sprague-Dawley rat at 5 mg/kg/day administered through continuous minipump treatment for 3 days; conditions: brain and plasma, other: continuous minipump
# [8] = Total drug level in wild type Crl:CF1 mouse brain expressing Abcb1a mutant at 4 mg/kg/day administered through continuous minipump treatment for 3 days by UPLC-MS analysis; format: ADME, organism-based; conditions: other: continuous minipump, read-out: Drug uptake; summary of the method: as §2
# [9] = Total brain to plasma partition coefficient of the compound in wild type Crl:CF1 mouse expressing Abcb1a mutant at 4 mg/kg/day administered through continuous minipump treatment for 3 days; conditions: brain and plasma, other: continuous minipump
# [10] = Total plasma concentration in mdr1a-deficient mouse at 4 mg/kg/day administered through continuous minipump treatment for 3 days by UPLC-MS analysis; format: ADME, organism-based; conditions: other: continuous minipump; summary of the method: as §2
# [11] = Total drug level in mdr1a-deficient mouse brain at 4 mg/kg/day administered through continuous minipump treatment for 3 days by UPLC-MS analysis; format: ADME, organism-based; conditions: other: continuous minipump, read-out: Drug uptake; summary of the method: as §2
# [12] = Total brain to plasma partition coefficient of the compound in mdr1a-deficient mouse at 4 mg/kg/day administered through continuous minipump treatment for 3 days; conditions: other: continuous minipump
# [13] = Percentage unbound in Sprague-Dawley rat plasma at 1 uM after 5 hrs by equilibrium dialysis method; format: ADME, cell-free; summary of the method: as §1
# [14] = Percentage unbound in Sprague-Dawley rat brain at 1 uM after 5 hrs by equilibrium dialysis method; format: ADME, tissue-based; summary of the method: as §1
# [15] = Total plasma concentration in wild type Crl:CF1 mouse expressing Abcb1a mutant at 4 mg/kg/day administered through continuous minipump treatment for 3 days by UPLC-MS analysis; format: ADME, organism-based; conditions: other: continuous minipump; summary of the method: as §2
# [16] = Unbound brain to plasma partition coefficient of the compound in wild type Sprague-Dawley rat expressing Abcb1a at 5 mg/kg/day administered through continuous minipump treatment for 3 days; format: ADME, organism-based; conditions: other: continuous minipump, read-out: K(p,uu,brain)
# Summary of the method: (§3)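 Kp,uu = Cbrain,total × fu,brain / Cplasma,total × fu,plasma, using steady-state totals from 3-day subcutaneous minipump infusion. Free fractions came from equilibrium dialysis (12-14 kDa membrane) of naive Sprague-Dawley rat or NMRI mouse plasma or brain homogenate spiked to 1 µM final, against pH 7.4 phosphate buffer for 5 h at 37 °C, read by LC-MS and corrected for brain dilution. fu is the mean of two determinations.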
# [17] = Unbound brain to plasma partition coefficient of the compound in mdr1a-deficient rat at 5 mg/kg/day administered through continuous minipump treatment for 3 days; format: ADME, organism-based; conditions: other: continuous minipump, read-out: K(p,uu,brain); summary of the method: as §3
# [18] = Percentage unbound in Crl:NMRI(Han) mouse brain at 1 uM after 5 hrs by equilibrium dialysis method; format: ADME, tissue-based; summary of the method: as §1
# [19] = Unbound brain to plasma partition coefficient of the compound in wild type Crl:CF1 mouse expressing Abcb1a mutant at 4 mg/kg/day administered through continuous minipump treatment for 3 days; format: ADME, organism-based; conditions: other: continuous minipump, read-out: K(p,uu,brain); summary of the method: as §3
# [20] = Unbound brain to plasma partition coefficient of the compound in mdr1a-deficient mouse at 4 mg/kg/day administered through continuous minipump treatment for 3 days; format: ADME, organism-based; conditions: other: continuous minipump, read-out: K(p,uu,brain); summary of the method: as §3
# [21] = Total plasma concentration in wild type Sprague-Dawley rat expressing Abcb1a at 9 mg/kg/day administered through continuous minipump treatment for 3 days by UPLC-MS analysis; format: ADME, organism-based; conditions: other: continuous minipump; summary of the method: as §2
# [22] = Total drug level in wild type Sprague-Dawley rat brain expressing Abcb1a at 9 mg/kg/day administered through continuous minipump treatment for 3 days by UPLC-MS analysis; format: ADME, organism-based; conditions: other: continuous minipump, read-out: Drug uptake; summary of the method: as §2
# [23] = Total brain to plasma partition coefficient of the compound in wild type Sprague-Dawley rat expressing Abcb1a at 9 mg/kg/day administered through continuous minipump treatment for 3 days; format: ADME, organism-based; conditions: brain and plasma, other: continuous minipump
# [24] = Total plasma concentration in mdr1a-deficient rat at 9 mg/kg/day administered through continuous minipump treatment for 3 days by UPLC-MS analysis; format: ADME, organism-based; conditions: other: continuous minipump; summary of the method: as §2
# [25] = Total drug level in mdr1a-deficient rat brain at 9 mg/kg/day administered through continuous minipump treatment for 3 days by UPLC-MS analysis; format: ADME, organism-based; conditions: other: continuous minipump, read-out: Drug uptake; summary of the method: as §2
# [26] = Total brain to plasma partition coefficient of the compound in mdr1a-deficient rat at 9 mg/kg/day administered through continuous minipump treatment for 3 days; format: ADME, organism-based; conditions: brain and plasma, other: continuous minipump
# [27] = Total plasma concentration in wild type Crl:CF1 mouse expressing Abcb1a mutant at 12 mg/kg/day administered through continuous minipump treatment for 3 days by UPLC-MS analysis; format: ADME, organism-based; conditions: other: continuous minipump; summary of the method: as §2
# [28] = Total drug level in wild type Crl:CF1 mouse brain expressing Abcb1a mutant at 12 mg/kg/day administered through continuous minipump treatment for 3 days by UPLC-MS analysis; format: ADME, organism-based; conditions: other: continuous minipump, read-out: Drug uptake; summary of the method: as §2
# [29] = Total brain to plasma partition coefficient of the compound in wild type Crl:CF1 mouse expressing Abcb1a mutant at 12 mg/kg/day administered through continuous minipump treatment for 3 days; format: ADME, organism-based; conditions: brain and plasma, other: continuous minipump
# Summary of the method: (§4)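 Rats (SD-Abcb1a knockout or wild-type, 350-500 g) or mice (Crl:CF1-Abcb1a mutant or CF-1 background, 25-45 g) received drug by subcutaneous osmotic minipump (pump content as free base) for 3 days to steady state. After decapitation, trunk EDTA plasma and whole brain (homogenised 1:4 in 70% acetonitrile) were assayed by UPLC. Kp = total brain/total plasma concentration. n=3-5, mean ± SEM.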
# [30] = Total plasma concentration in mdr1a-deficient mouse at 12 mg/kg/day administered through continuous minipump treatment for 3 days by UPLC-MS analysis; format: ADME, organism-based; conditions: other: continuous minipump; summary of the method: as §2
# [31] = Total drug level in mdr1a-deficient mouse brain at 12 mg/kg/day administered through continuous minipump treatment for 3 days by UPLC-MS analysis; format: ADME, organism-based; conditions: other: continuous minipump, read-out: Drug uptake; summary of the method: as §2
# [32] = Total brain to plasma partition coefficient of the compound in mdr1a-deficient mouse at 12 mg/kg/day administered through continuous minipump treatment for 3 days; format: ADME, organism-based; conditions: other: continuous minipump; summary of the method: as §4
# [33] = Unbound brain to plasma partition coefficient of the compound in wild type Sprague-Dawley rat expressing Abcb1a at 9 mg/kg/day administered through continuous minipump treatment for 3 days; format: ADME, organism-based; conditions: other: continuous minipump, read-out: K(p,uu,brain)
# [34] = Unbound brain to plasma partition coefficient of the compound in mdr1a-deficient rat at 9 mg/kg/day administered through continuous minipump treatment for 3 days; format: ADME, organism-based; conditions: other: continuous minipump, read-out: K(p,uu,brain)
# [35] = Unbound brain to plasma partition coefficient of the compound in wild type Crl:CF1 mouse expressing Abcb1a mutant at 12 mg/kg/day administered through continuous minipump treatment for 3 days; format: ADME, organism-based; conditions: other: continuous minipump, read-out: K(p,uu,brain); summary of the method: as §3
# [36] = Unbound brain to plasma partition coefficient of the compound in mdr1a-deficient mouse at 12 mg/kg/day administered through continuous minipump treatment for 3 days; format: ADME, organism-based; conditions: other: continuous minipump, read-out: K(p,uu,brain); summary of the method: as §3
compound,measurement,setting,value
Cc1nc2n(c(=O)c1CCN1CCC(c3noc4cc(F)ccc34)CC1)CCCC2 [RISPERIDONE],"fraction unbound at 5 h, 1 µM",[1],0.27
same,concentration at 72 h,[2],194 ng/mL
same,concentration at 72 h,[3],41 ng/g
same,Kp at 72 h,[4],0.22
same,concentration at 72 h,[5],168 ng/mL
same,concentration at 72 h,[6],295 ng/g
same,Kp at 72 h,[7],1.9
same,concentration at 72 h,[8],21 ng/g
same,Kp at 72 h,[9],0.52
same,concentration at 72 h,[10],40 ng/mL
same,concentration at 72 h,[11],149 ng/g
same,Kp at 72 h,[12],3.8
same,"fraction unbound at 5 h, 1 µM",[13],0.11
same,"fraction unbound at 5 h, 1 µM",[14],0.09
same,concentration at 72 h,[15],43 ng/mL
same,Kp uu at 72 h,[16],0.17
same,Kp uu at 72 h,[17],1.4
same,"fraction unbound at 5 h, 1 µM",[18],0.058
same,Kp uu at 72 h,[19],0.11
same,Kp uu at 72 h,[20],0.81
COc1ccc(C(CN(C)C)C2(O)CCCCC2)cc1.Cl (stereo not given) [VENLAFAXINE HYDROCHLORIDE],"fraction unbound at 5 h, 1 µM",[1],> 0.99
same,concentration at 72 h,[21],50 ng/mL
same,concentration at 72 h,[22],158 ng/g
same,Kp at 72 h,[23],3.3
same,concentration at 72 h,[24],63 ng/mL
same,concentration at 72 h,[25],389 ng/g
same,Kp at 72 h,[26],6.3
same,concentration at 72 h,[27],85 ng/mL
same,concentration at 72 h,[28],403 ng/g
same,Kp at 72 h,[29],4.7
same,concentration at 72 h,[30],105 ng/mL
same,concentration at 72 h,[31],828 ng/g
same,Kp at 72 h,[32],8.3
same,"fraction unbound at 5 h, 1 µM",[13],0.64
same,"fraction unbound at 5 h, 1 µM",[14],0.092
same,Kp uu at 72 h,[33],0.45
same,Kp uu at 72 h,[34],0.89
same,"fraction unbound at 5 h, 1 µM",[18],0.18
same,Kp uu at 72 h,[35],0.86
same,Kp uu at 72 h,[36],1.4
